Experimental data published in ChEMBL document CHEMBL4028914, “Structure-Based Design of 6-Chloro-4-aminoquinazoline-2-carboxamide Derivatives as Potent and Selective p21-Activated Kinase 4 (PAK4) Inhibitors” (J Med Chem, 2018).
Activity calls are given as the source filed them. The calls are words filed in the database; no cut-off is given here.

How the values were obtained:
[1] = target: T1, Serine/threonine-protein kinase PAK 4 (Homo sapiens, UniProt O96013); assay: Inhibition of human PAK4 kinase domain using coumarin and fluorescein-labeled ser/thr20 peptide as substrate preincubated for 15 mins followed by ATP addition measured after 60 mins by Z'-Lyte assay
Target sequence in this assay (O96013 whole entry, the tested form may be a part): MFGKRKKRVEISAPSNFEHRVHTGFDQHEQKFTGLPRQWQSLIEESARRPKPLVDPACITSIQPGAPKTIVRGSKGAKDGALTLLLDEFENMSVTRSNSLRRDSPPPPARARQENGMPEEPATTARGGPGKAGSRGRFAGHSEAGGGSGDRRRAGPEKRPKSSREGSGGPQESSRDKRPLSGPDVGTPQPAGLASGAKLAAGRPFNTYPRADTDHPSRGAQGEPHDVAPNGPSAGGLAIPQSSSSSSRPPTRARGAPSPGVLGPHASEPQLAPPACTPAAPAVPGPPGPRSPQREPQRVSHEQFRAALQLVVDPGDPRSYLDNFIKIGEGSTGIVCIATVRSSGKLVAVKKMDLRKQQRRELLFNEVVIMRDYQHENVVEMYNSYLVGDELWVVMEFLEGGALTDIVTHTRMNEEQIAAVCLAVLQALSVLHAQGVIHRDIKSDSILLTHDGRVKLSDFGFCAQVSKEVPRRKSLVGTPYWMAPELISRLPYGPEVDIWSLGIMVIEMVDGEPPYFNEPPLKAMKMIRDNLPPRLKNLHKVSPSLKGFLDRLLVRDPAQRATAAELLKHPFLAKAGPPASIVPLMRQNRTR

[2] = target: T2, Serine/threonine-protein kinase PAK 1 (Homo sapiens, UniProt Q13153); assay: Inhibition of human PAK1 kinase domain using coumarin and fluorescein-labeled ser/thr19 peptide as substrate preincubated for 15 mins followed by ATP addition measured after 60 mins by Z'-Lyte assay
Method in brief: (§1)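 FRET-based Z′-Lyte kinase assay run per the kit instructions. Ki values are the average of at least two duplicate experiments; SEM < ±20%.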

Homo sapiens = species on record: Homo sapiens; assay: Selectivity index, ratio of Ki for human PAK1 to Ki for human PAK4
Method in brief: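 Ratio of PAK1 Ki to PAK4 Ki, both taken from the FRET-based Z′-Lyte assay.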

[3] = target: T1, Serine/threonine-protein kinase PAK 4; assay: Binding affinity to biotin-labeled human truncated PAK4 kinase domain by surface plasmon resonance assay
Method in brief: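 Binding to the truncated PAK4 was measured by SPR with multiconcentration kinetic analysis. Kd was taken from a 1:1 binding model fit.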
Target sequence in this assay (O96013 whole entry, the tested form may be a part): as above

[4] = target: Serine/threonine-protein kinase PAK 5 (Homo sapiens, UniProt Q9P286); assay: Inhibition of full length recombinant human His-tagged PAK5 […] expressed in Baculovirus expression system by Z'-Lyte assay
[5] = target: T1, Serine/threonine-protein kinase PAK 4; assay: Inhibition of GST-tagged human PAK4 (295 to 591 residues) expressed in Baculovirus expression system by Z'-Lyte assay; method in brief: as §1
Target sequence in this assay (O96013 whole entry, the tested form may be a part): as above

[6] = target: T1, Serine/threonine-protein kinase PAK 4; assay: Binding affinity to human truncated PAK4 kinase domain assessed as change in melting temperature at 20 uM by SYPRO orange dye based differential scanning fluorimetry
Method in brief: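 Melting-temperature shift of the compound–truncated PAK4 complex was measured by differential scanning fluorimetry, relative to the truncated PAK4 protein alone.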
Target sequence in this assay (O96013 whole entry, looked up, the tested form may be a part): as the sequence (O96013 whole entry, the tested form may be a part) above

[7] = target: T2, Serine/threonine-protein kinase PAK 1; assay: Inhibition of PAK1 (unknown origin)
[8] = target: T1, Serine/threonine-protein kinase PAK 4; assay: Inhibition of PAK4 (unknown origin) using histone H3 as substrate
Target sequence in this assay (O96013 whole entry, the tested form may be a part): as above

A549 [9] = assay: Antiproliferative activity against human A549 cells up to 72 hrs by MTT assay; format: functional, cell-based
A549 [10] = assay: Antimigratory activity against human A549 cells at 0.5 to 10 uM after 24 hrs by transwell assay; format: functional, cell-based
[11] = target: T1, Serine/threonine-protein kinase PAK 4; assay: Inhibition of human PAK4 in human A549 cells assessed as decrease in phosphorylation of GEF-H1 at Ser810 residue up to 10 uM by Western blotting method; format: cell-based
Target sequence in this assay (O96013 whole entry, looked up, the tested form may be a part): as the sequence (O96013 whole entry, the tested form may be a part) above

[12] = target: T1, Serine/threonine-protein kinase PAK 4; assay: Inhibition of human PAK4 in human A549 cells assessed as decrease in phosphorylation levels of cofilin by Western blotting method; format: cell-based
Target sequence in this assay (O96013 whole entry, looked up, the tested form may be a part): as the sequence (O96013 whole entry, the tested form may be a part) above

[13] = target: T1, Serine/threonine-protein kinase PAK 4; assay: Inhibition of GST-tagged human PAK4 (295 to 591 residues) expressed in Baculovirus expression system at 0.1 uM by Z'-Lyte assay relative to control
Target sequence in this assay (O96013 whole entry, looked up, the tested form may be a part): as the sequence (O96013 whole entry, the tested form may be a part) above

[14] = target: T1, Serine/threonine-protein kinase PAK 4; assay: Inhibition of human PAK4 in human A549 cells assessed as decrease in phosphorylation levels of PAK4 at Ser474 residue by Western blot method; format: cell-based
Target sequence in this assay (O96013 whole entry, looked up, the tested form may be a part): as the sequence (O96013 whole entry, the tested form may be a part) above

HEK293 [15] = assay: Antiinvasive activity against human HEK293 cells at 0.5 to 10 uM after 24 hrs by transwell assay; format: functional, cell-based
[16] = target: T1, Serine/threonine-protein kinase PAK 4; assay: Inhibition of human PAK4 in human A549 cells assessed as decrease in MMP2 expression up to 10 uM by Western blotting method; format: cell-based
Target sequence in this assay (O96013 whole entry, looked up, the tested form may be a part): as the sequence (O96013 whole entry, the tested form may be a part) above

NCI-H460 [17] = assay: Antiinvasive activity against human NCI-H460 cells at 0.5 to 10 uM after 24 hrs by transwell assay; format: functional, cell-based
HEK293 [18] = assay: Antimigratory activity against human HEK293 cells at 0.5 to 10 uM after 24 hrs by transwell assay; format: functional, cell-based
[19] = target: T1, Serine/threonine-protein kinase PAK 4; assay: Inhibition of human PAK4 in human A549 cells assessed as decrease in phosphorylation levels of LIMK1 by Western blotting method; format: cell-based
A549 [20] = assay: Antiinvasive activity against human A549 cells at 0.5 to 10 uM after 24 hrs by transwell assay; format: functional, cell-based
A549 [21] = assay: Antimigratory activity against human A549 cells at 0.5 to 10 uM after 48 hrs by wound healing assay; format: functional, cell-based
NCI-H460 [22] = assay: Antimigratory activity against human NCI-H460 cells at 0.5 to 10 uM after 24 hrs by transwell assay; format: functional, cell-based

T2 sequence (Q13153 whole entry, the tested form may be a part): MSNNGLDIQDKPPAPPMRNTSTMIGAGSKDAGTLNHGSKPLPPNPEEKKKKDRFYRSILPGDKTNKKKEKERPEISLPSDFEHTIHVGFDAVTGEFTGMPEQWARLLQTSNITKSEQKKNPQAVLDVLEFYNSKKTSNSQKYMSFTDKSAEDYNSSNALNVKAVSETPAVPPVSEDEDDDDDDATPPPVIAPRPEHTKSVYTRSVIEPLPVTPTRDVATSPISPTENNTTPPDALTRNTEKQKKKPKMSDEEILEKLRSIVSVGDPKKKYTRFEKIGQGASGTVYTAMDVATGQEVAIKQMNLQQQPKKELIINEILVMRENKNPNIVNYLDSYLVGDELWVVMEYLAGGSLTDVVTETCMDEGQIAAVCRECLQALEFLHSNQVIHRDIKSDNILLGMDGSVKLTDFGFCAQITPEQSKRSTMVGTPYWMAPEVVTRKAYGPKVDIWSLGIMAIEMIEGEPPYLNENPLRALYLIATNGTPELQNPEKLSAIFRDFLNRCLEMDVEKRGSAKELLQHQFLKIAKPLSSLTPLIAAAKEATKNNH
Sequence of Serine/threonine-protein kinase PAK 5 (Q9P286 whole entry, the tested form may be a part): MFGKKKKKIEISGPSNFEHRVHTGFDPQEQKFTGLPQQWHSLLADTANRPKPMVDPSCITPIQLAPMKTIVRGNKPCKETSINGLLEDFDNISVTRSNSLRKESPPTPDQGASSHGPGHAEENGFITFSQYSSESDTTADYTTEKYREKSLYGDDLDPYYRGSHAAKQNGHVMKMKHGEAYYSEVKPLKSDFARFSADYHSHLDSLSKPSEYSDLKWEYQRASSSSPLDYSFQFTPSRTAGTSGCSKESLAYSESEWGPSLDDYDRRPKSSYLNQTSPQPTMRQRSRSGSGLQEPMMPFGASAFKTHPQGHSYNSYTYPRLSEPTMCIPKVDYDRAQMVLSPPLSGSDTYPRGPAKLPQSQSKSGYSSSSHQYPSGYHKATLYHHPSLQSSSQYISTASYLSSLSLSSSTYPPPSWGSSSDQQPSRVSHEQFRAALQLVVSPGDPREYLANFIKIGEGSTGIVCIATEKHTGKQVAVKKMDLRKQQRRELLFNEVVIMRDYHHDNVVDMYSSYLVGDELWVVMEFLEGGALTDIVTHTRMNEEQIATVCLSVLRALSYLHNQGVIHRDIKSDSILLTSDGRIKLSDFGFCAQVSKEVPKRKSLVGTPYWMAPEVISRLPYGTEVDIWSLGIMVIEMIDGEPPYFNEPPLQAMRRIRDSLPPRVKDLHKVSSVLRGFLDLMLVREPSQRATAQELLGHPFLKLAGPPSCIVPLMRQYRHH

SMILES | Ki [1] | Ki [2] | Ratio Ki (Homo sapiens) | also measured
CNC1CCN(C(=O)c2nc(Nc3cc(C)[nH]n3)c3cc(Cl)ccc3n2)CC1 | 672 nM |  |  | 
Cc1cc(Nc2nc(C(=O)N(C)C3CCNCC3)nc3ccc(Cl)cc23)n[nH]1 | 576 nM |  |  | 
Cc1cc(Nc2nc(C(=O)N3CCC(C)(N)CC3)nc3ccc(Cl)cc23)n[nH]1 | 674 nM |  |  | 
Cc1cc(Nc2nc(C(=O)N(C)C3CCCNC3)nc3ccc(Cl)cc23)n[nH]1 (racemic) | 1630 nM |  |  | 
Cc1cc(Nc2nc(C(=O)N3CCNCC3)nc3ccc(Cl)cc23)n[nH]1 | 45 nM | > 10000 nM | > 222 | Kd [3]: 66 nM
Cc1cc(Nc2nc(C(=O)N3CCC(C)(O)CC3)nc3ccc(Cl)cc23)n[nH]1 | 3890 nM |  |  | 
CC[C@@H]1CN(C(=O)c2nc(Nc3cc(C4CC4)[nH]n3)c3cc(Cl)ccc3n2)CCN1 | 6 nM | 368 nM | 61 | 
Cc1cc(Nc2nc(N3CCC(N)CC3)nc3ccc(Cl)cc23)n[nH]1 | 99 nM | 1890 nM | 18 | Kd [3]: 43 nM
C[C@H]1CNCCN1C(=O)c1nc(Nc2cc(C3CC3)[nH]n2)c2cc(Cl)ccc2n1 | 26 nM | 383 nM | 15 | 
Cc1cc(Nc2nc(C(=O)N3CCC(N)CC3)nc3ccc(Cl)cc23)n[nH]1 | 354 nM |  |  | 
Cc1cc(Nc2nc(C(=O)N3CCOCC3)nc3ccc(Cl)cc23)n[nH]1 | 2170 nM |  |  | Kd [3]: 1940 nM
C[C@@H]1CN(C(=O)c2nc(Nc3cc(C4CC4)[nH]n3)c3ccc(Cl)cc3n2)CCN1 | 7 nM | 401 nM | 57 | 
Cc1cc(Nc2nc(C(=O)N3CCN[C@@H](C)C3)nc3ccc(Cl)cc23)n[nH]1 | 306 nM | > 4520 nM | > 15 | 
C[C@H]1CN(C(=O)c2nc(Nc3cc(C4CC4)[nH]n3)c3cc(Cl)ccc3n2)CCN1 | 28 nM | 690 nM | 25 | 
Cc1cc(Nc2nc(C(=O)N3CCN(C)CC3)nc3ccc(Cl)cc23)n[nH]1 | 768 nM |  |  | 
Cc1cc(Nc2nc(C(=O)NC3CNC3)nc3ccc(Cl)cc23)n[nH]1 | 782 nM |  |  | 
C[C@@H]1CN(C(=O)c2nc(Nc3cc(C4CC4)[nH]n3)c3cc(Cl)ccc3n2)CCN1 [listing 1 of 2 here] |  | 3110 nM |  | IC50 [4]: 15 nM; IC50 [5]: 11.1 nM
CC1CN(C(=O)c2nc(Nc3cc(C4CC4)[nH]n3)c3cc(Cl)ccc3n2)CC(C)N1 (mixture of isomers) | 114 nM | > 4520 nM | > 40 | 
Cc1cc(Nc2nc(C(=O)N3CCC(O)CC3)nc3ccc(Cl)cc23)n[nH]1 | 3820 nM |  |  | 
Cc1cc(Nc2nc(C(=O)N3CCNC[C@H]3C)nc3ccc(Cl)cc23)n[nH]1 | 151 nM | > 4520 nM | > 30 | 

SMILES | Ki [1] | Ki [2] | Ratio Ki (Homo sapiens) | also measured
Cc1cc(Nc2nc(C(=O)N3CCNC(=O)C3)nc3ccc(Cl)cc23)n[nH]1 | 2410 nM |  |  | 
COc1ccc2nc(C(=O)N3CCN[C@H](C)C3)nc(Nc3cc(C4CC4)[nH]n3)c2c1 | 36 nM | > 4520 nM | > 126 | 
CC(C)c1cc(Nc2nc(N3CCC(N)CC3)nc3ccc(Cl)cc23)n[nH]1 | 77 nM |  |  | 
NC1CCN(c2nc(Nc3cc(-c4ccccc4)[nH]n3)c3cc(Cl)ccc3n2)CC1 | 256 nM |  |  | 
O=C(c1nc(Nc2cc(C3CC3)[nH]n2)c2cc(Cl)ccc2n1)N1CCNCC1 | 16 nM | 2750 nM | 172 | Kd [3]: 16 nM
Cn1cnc(Nc2nc(N3CCC(N)CC3)nc3ccc(Cl)cc23)c1 | 710 nM | > 10000 nM | > 14 | ΔTm [6]: 0.5 °C; Kd [3]: 156 nM
C[C@@H]1CN(C(=O)c2nc(Nc3cc(C4CC4)[nH]n3)c3ccccc3n2)CCN1 | 17 nM | 1070 nM | 63 | 
CC(C)n1cnc(Nc2nc(N3CCC(N)CC3)nc3ccc(Cl)cc23)c1 | 884 nM |  |  | 
NC1CCN(c2nc(Nc3cn(-c4ccccc4)cn3)c3cc(Cl)ccc3n2)CC1 | 1440 nM |  |  | 
NC1CCN(c2nc(Nc3cn(C4CC4)cn3)c3cc(Cl)ccc3n2)CC1 | 652 nM |  |  | 
COc1cccc(Nc2nc(NCC3CCCO3)c3ccccc3n2)c1 (configuration not stated) |  |  |  | IC50 [7]: 48400 nM; IC50 [8]: 14900 nM
NC1CCN(c2nc(Nc3cc(C4CC4)[nH]n3)c3cc(Cl)ccc3n2)CC1 | 16 nM | 288 nM | 19 | Kd [3]: 6 nM
Cc1cc(Nc2nc(C(=O)N3CCNC[C@@H]3C)nc3ccc(Cl)cc23)n[nH]1 | 218 nM | > 4520 nM | > 21 | 
Cc1cc(Nc2nc(C(=O)N3CCN[C@H](C)C3)nc3ccc(Cl)cc23)n[nH]1 | 51 nM | > 10000 nM | > 196 | 
Cc1cc(Nc2nc(C(=O)N3CC(C)NC(C)C3)nc3ccc(Cl)cc23)n[nH]1 (mixture of isomers) | 119 nM |  |  | 
C[C@@H]1CN(C(=O)c2nc(Nc3cc(C4CC4)[nH]n3)c3cc(F)ccc3n2)CCN1 | 16 nM | 503 nM | 31 | 
C[C@@H]1CNCCN1C(=O)c1nc(Nc2cc(C3CC3)[nH]n2)c2cc(Cl)ccc2n1 | 17 nM | 2080 nM | 122 | 
Cc1cc(Nc2nc(C(=O)NC3CCNCC3)nc3ccc(Cl)cc23)n[nH]1 | 325 nM |  |  | 
C[C@@H]1CN(C(=O)c2nc(Nc3cc(C4CC4)[nH]n3)c3cc(Br)ccc3n2)CCN1 | 11 nM | 2080 nM | 190 | 
C[C@@H]1CN(C(=O)c2nc(Nc3cc(C4CC4)[nH]n3)c3cc(Cl)ccc3n2)CCN1 [listing 2 of 2 here] |  |  | 346 | Activity (A549 [9]): Active; Activity (A549 [10]): Active; inhibition [11]: Active; inhibition [12]: Dose-dependent effect; inhibition [13]: > 80%; inhibition [14]: Dose-dependent effect; Activity (HEK293 [15]): inactive; inhibition [16]: Active; Activity (NCI-H460 [17]): inactive; Activity (HEK293 [18]): inactive; inhibition [19]: Dose-dependent effect; Activity (A549 [20]): Active; Activity (A549 [21]): Active; Activity (NCI-H460 [22]): inactive
